Experimental data published in ChEMBL document CHEMBL4196055, “Synthesis and biological evaluation of α-santonin derivatives as anti-hepatoma agents” (Eur J Med Chem, 2018).

Legend:
HepG2 [1] = test: Antiproliferative activity against human HepG2 cells at 10 uM after 24 hrs by CCK-8 assay relative to control; type: functional
How it was run: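 HepG-2 grown in DMEM with 10% FBS and penicillin/streptomycin (37 °C, 5% CO2). Seeded 2 × 10^5 cells/well for 24 h, then given a single 10 μM dose or 1% DMSO vehicle for 24 h. CCK-8 reagent for 1 h, A450 read, and percent inhibition calculated against untreated control cells.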

HepG2 [2] = test: Antiproliferative activity against human HepG2 cells after 24 hrs by CCK-8 assay; type: functional, cell-based; details: HepG2, 24 h
How it was run: (§1)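 Cells in 10% FBS medium with penicillin/streptomycin at 37 °C, 5% CO2; HepG-2 in DMEM, QGY-7703, SMMC-7721 and QSG-7701 in RPMI 1640. Seeded 2 × 10^5 cells/well, grown 24 h, then exposed to five concentrations of compound or 1% DMSO vehicle for 24 h. CCK-8 added for 1 h, absorbance read at 450 nm; IC50 derived from the 5-dose data.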

QGY-7703 [3] = test: Antiproliferative activity against human QGY7703 cells after 24 hrs by CCK-8 assay; type: functional, cell-based; details: QGY-7703, 24 h; how it was run: as §1
SMMC-7721 = test: Antiproliferative activity against human SMMC7721 cells after 24 hrs by CCK-8 assay; type: functional, cell-based; details: SMMC-7721, 24 h; how it was run: as §1
[4] = Antiproliferative activity against human QSG7701 cells after 24 hrs by CCK-8 assay; type: cell-based; details: QSG7701, 24 h; how it was run: as §1
QGY-7703 [5] = test: Induction of apoptosis in human QGY7703 cells assessed as increase in cleaved PARP level after 24 hrs by Western blot analysis; type: functional, cell-based
How it was run: (§2)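 QGY-7703 cells subcultured for 24 h, then given compound for 24 h, with DMSO as control. Lysates in buffer with protease inhibitors, protein measured by BCA, equal amounts run on 10% SDS-PAGE and moved to PVDF. Blocked in 5% milk, probed overnight at 4 °C for PARP, cleaved caspase 3, pro-caspase 3 and pro-caspase 9 (1:1000), with GAPDH loading control. IRDye secondaries, densitometry reported as grayscale values.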

QGY-7703 [6] = test: Induction of apoptosis in human QGY7703 cells assessed as early apoptotic cells at 5 uM after 24 hrs by Annexin-V FITC/propidium iodide staining based flow cytometric analysis (reference value: 0.8 to 1%); type: functional
How it was run: (§3)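 Assay in QGY-7703 cells kept in RPMI 1640 with 10% FBS. Seeded at 5 × 10^5 cells/well for 24 h, then treated for 24 h with 5, 10 or 15 μM compound, DMSO as control. Annexin V-FITC/PI staining for 15 min at room temperature in the dark, then immediate flow cytometry to count the apoptotic fractions.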

QGY-7703 [7] = test: Induction of apoptosis in human QGY7703 cells assessed as increase in cleaved caspase 3 level after 24 hrs by Western blot analysis; type: functional, cell-based; how it was run: as §2
QGY-7703 [8] = test: Induction of apoptosis in human QGY7703 cells assessed as decrease in pro-caspase 9 level after 24 hrs by Western blot analysis; type: functional, cell-based; how it was run: as §2
QGY-7703 [9] = test: Induction of apoptosis in human QGY7703 cells assessed as late apoptotic cells at 5 uM after 24 hrs by Annexin-V FITC/propidium iodide staining based flow cytometric analysis (reference value: 4.1 to 4.3%); type: functional; how it was run: as §3
QGY-7703 [10] = test: Induction of apoptosis in human QGY7703 cells assessed as necrotic cells at 5 uM after 24 hrs by Annexin-V FITC/propidium iodide staining based flow cytometric analysis (reference value: 0.6 to 0.7%); type: functional; how it was run: as §3
QGY-7703 [11] = test: Induction of apoptosis in human QGY7703 cells assessed as viable cells at 5 uM after 24 hrs by Annexin-V FITC/propidium iodide staining based flow cytometric analysis (reference value: 94.2 to 94.3%); type: functional; details: QGY-7703, 24 h, read-out: Activity; how it was run: as §3
QGY-7703 [12] = test: Induction of apoptosis in human QGY7703 cells assessed as early apoptotic cells at 10 uM after 24 hrs by Annexin-V FITC/propidium iodide staining based flow cytometric analysis (reference value: 0.8 to 1%); type: functional; how it was run: as §3
QGY-7703 [13] = test: Induction of apoptosis in human QGY7703 cells assessed as late apoptotic cells at 10 uM after 24 hrs by Annexin-V FITC/propidium iodide staining based flow cytometric analysis (reference value: 4.1 to 4.3%); type: functional; how it was run: as §3
QGY-7703 [14] = test: Induction of apoptosis in human QGY7703 cells assessed as necrotic cells at 10 uM after 24 hrs by Annexin-V FITC/propidium iodide staining based flow cytometric analysis (reference value: 0.6 to 0.7%); type: functional; how it was run: as §3
QGY-7703 [15] = test: Induction of apoptosis in human QGY7703 cells assessed as viable cells at 10 uM after 24 hrs by Annexin-V FITC/propidium iodide staining based flow cytometric analysis (reference value: 94.2 to 94.3%); type: functional; details: QGY-7703, 24 h, read-out: Activity; how it was run: as §3
QGY-7703 [16] = test: Induction of apoptosis in human QGY7703 cells assessed as early apoptotic cells at 15 uM after 24 hrs by Annexin-V FITC/propidium iodide staining based flow cytometric analysis (reference value: 0.8 to 1%); type: functional; how it was run: as §3
QGY-7703 [17] = test: Induction of apoptosis in human QGY7703 cells assessed as late apoptotic cells at 15 uM after 24 hrs by Annexin-V FITC/propidium iodide staining based flow cytometric analysis (reference value: 4.1 to 4.3%); type: functional; how it was run: as §3
QGY-7703 [18] = test: Induction of apoptosis in human QGY7703 cells assessed as necrotic cells at 15 uM after 24 hrs by Annexin-V FITC/propidium iodide staining based flow cytometric analysis (reference value: 0.6 to 0.7%); type: functional; how it was run: as §3
QGY-7703 [19] = test: Induction of apoptosis in human QGY7703 cells assessed as viable cells at 15 uM after 24 hrs by Annexin-V FITC/propidium iodide staining based flow cytometric analysis (reference value: 94.2 to 94.3%); type: functional; details: QGY-7703, 24 h, read-out: Activity; how it was run: as §3

Structure (SMILES)	Activity (HepG2 [1]) [%]	IC50 (HepG2 [2]) [µM]	IC50 (QGY-7703 [3]) [µM]	IC50 (SMMC-7721) [µM]	IC50 [4] [µM]	Activity (QGY-7703 [5])	Activity (QGY-7703 [6]) [%]	Activity (QGY-7703 [7])	Activity (QGY-7703 [8])	Activity (QGY-7703 [9]) [%]	Activity (QGY-7703 [10]) [%]	viability at 5 µM (QGY-7703 [11]) [%]	Activity (QGY-7703 [12]) [%]	Activity (QGY-7703 [13]) [%]	Activity (QGY-7703 [14]) [%]	viability at 10 µM (QGY-7703 [15]) [%]	Activity (QGY-7703 [16]) [%]	Activity (QGY-7703 [17]) [%]	Activity (QGY-7703 [18]) [%]	viability at 15 µM (QGY-7703 [19]) [%]
C=C1C(=O)O[C@@H]2C3=C(C)[C@@H](OC(=O)c4ccc(Cl)cc4)CC3[C@](C)(OC(C)=O)CC[C@@H]12 (stereo partly specified)	72.69	7.1	10.1	4.24	46.9	Dose-dependent effect	20.6	Dose-dependent effect	Dose-dependent effect	1.7	0	77.7	15.5	20.6	0.3	63.6	24.4	63.4	0.6	11.6
C=C1C(=O)O[C@@H]2C3=C(C)[C@@H](OC(=O)c4ccc(Br)cc4)CC3[C@](C)(OC(C)=O)CC[C@@H]12 (stereo partly specified)	71.06	7.41	13.7	6.54	51.9	–	–	–	–	–	–	–	–	–	–	–	–	–	–	–
O=c1[nH]cc(F)c(=O)[nH]1 [FLUOROURACIL]	50.58	–	14.2	12.5	6.92	–	10.7	–	–	0.9	0	88.4	12.6	11.1	0.1	76.3	23	35.5	0.4	41.1
C=C1C(=O)O[C@@H]2C3=C(C)[C@@H](OC(=O)c4ccc(CCCCC)cc4)CC3[C@](C)(OC(C)=O)CC[C@@H]12 (stereo partly specified)	58.08	10.8	7.19	18.7	38.5	–	–	–	–	–	–	–	–	–	–	–	–	–	–	–
C=C1C(=O)O[C@@H]2C3=C(C)[C@@H](OC(=O)c4ccc(CCC)cc4)CC3[C@](C)(OC(C)=O)CC[C@@H]12 (stereo partly specified)	62.47	10.1	8.33	6.52	34.3	–	–	–	–	–	–	–	–	–	–	–	–	–	–	–
C=C1C(=O)O[C@@H]2C3=C(C)[C@@H](OC(=O)/C=C/c4ccc(Br)cc4)CC3[C@](C)(OC(C)=O)CC[C@@H]12 (stereo partly specified)	61.39	11.7	8.91	6.09	91.3	–	–	–	–	–	–	–	–	–	–	–	–	–	–	–
C=C1C(=O)O[C@@H]2C3=C(C)[C@@H](OC(=O)c4ccc(C(F)(F)F)cc4)CC3[C@](C)(OC(C)=O)CC[C@@H]12 (stereo partly specified)	72.42	5.63	5.64	5.49	41.1	–	–	–	–	–	–	–	–	–	–	–	–	–	–	–
C=C1C(=O)O[C@@H]2C3=C(C)[C@@H](OC(=O)c4ccc(C)cc4)CC3[C@](C)(OC(C)=O)CC[C@@H]12 (stereo partly specified)	58.47	8.52	12.2	6.49	> 100	–	–	–	–	–	–	–	–	–	–	–	–	–	–	–
C=C1C(=O)O[C@@H]2C3=C(C)[C@@H](OC(=O)c4ccc(CCCC)cc4)CC3[C@](C)(OC(C)=O)CC[C@@H]12 (stereo partly specified)	67.53	10.3	7.2	7.46	45.1	–	–	–	–	–	–	–	–	–	–	–	–	–	–	–
C=C1C(=O)O[C@@H]2C3=C(C)[C@@H](OC(=O)/C=C/c4ccc(Cl)cc4)CC3[C@](C)(OC(C)=O)CC[C@@H]12 (stereo partly specified)	62.92	7.51	3.06	4.08	> 100	Dose-dependent effect	16.6	Dose-dependent effect	Dose-dependent effect	1.8	0	81.6	11.3	18.8	0.2	69.7	38.1	31.7	0.5	29.6
C=C1C(=O)O[C@@H]2C3=C(C)[C@@H](OC(=O)/C=C/c4ccc(C)cc4)CC3[C@](C)(OC(C)=O)CC[C@@H]12 (stereo partly specified)	72.03	8.67	10.6	5.06	> 100	–	–	–	–	–	–	–	–	–	–	–	–	–	–	–
C=C1C(=O)O[C@@H]2C3=C(C)[C@@H](OC(=O)c4ccccc4)CC3[C@](C)(OC(C)=O)CC[C@@H]12 (stereo partly specified)	68.47	7.99	13	5.99	> 100	–	–	–	–	–	–	–	–	–	–	–	–	–	–	–
